The source of these data is ChEMBL document CHEMBL1146590, “Cytotoxic sesquiterpene lactones from the root of Saussurea lappa” (2003).

For one assay, the system named is HepG2. The experiment in a line: Cytotoxicity against human HepG2 cells after 48 hrs by MTT assay. In kind it is functional. To be noted: for CC50: HepG2, 48 h, read-out: CD50 (the source's name). On the technique in general: Tetrazolium dyes change colour on reduction, which living cells bring about.
For assay [1], the system named is OVCAR-3. The experiment in a line: Cytotoxicity against human OVCAR-3 cells after 48 hrs by MTT assay. The format is functional. To be noted: for CC50: OVCAR-3, 48 h, read-out: CD50 (the source's name). The method in brief: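 OVCAR-3 cells were exposed to a range of concentrations for 48 h, and viability was read by MTT colorimetric assay. CD50 was determined by the MTT method. Data are reported as mean ± SD (n = 4).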

The subject of the next assay is HeLa. The experiment in a line: Cytotoxicity against human HeLa cells after 48 hrs by MTT assay. To be noted: read-out: CD50 (the source's name). The format is functional.
In assay [2] the test system is Staphylococcus aureus. The experiment in a line: Antibacterial activity against Staphylococcus aureus. In kind it is functional.
The test system of a further assay is Enterococcus. The experiment in a line: Antibacterial activity against vancomycin-resistant Enterococcus CKU-17. The format is functional.
A further assay has as its system Enterococcus faecalis. The experiment in a line: Antibacterial activity against Enterococcus faecalis. The format is functional.
Assay [3] deals with Staphylococcus aureus. The experiment in a line: Antibacterial activity against methicillin-resistant Staphylococcus aureus. In kind it is functional.
A further assay has as its system Escherichia coli. The experiment in a line: Antibacterial activity against Escherichia coli. The format is functional.
The test system of the next assay is OVCAR-3 (Homo sapiens). The experiment in a line: Cytotoxicity against human OVCAR-3 cells after 48 hrs by MTT assay.
For assay [4], the system named is OVCAR-3. The experiment in a line: Cytotoxicity against human OVCAR-3 cells assessed as half cell death at 4 times CD50 up to 2 hrs by MTT assay. The format is functional, cell-based. A digest of the protocol:
(§1)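 OVCAR-3 cells were seeded at 5 × 10^3 per well and grown 24 h. […] Compound was washed out, fresh medium was added, and cells were incubated a further 48 h at 37 °C. Viable cells were read by MTT at OD 570 nm as % of control, mean ± SD (n = 4).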

Assay [5] deals with OVCAR-3. The experiment in a line: Cytotoxicity against human OVCAR-3 cells assessed as half cell death at CD50 after 24 hrs by MTT assay. In kind it is functional, cell-based. The method in brief:
as §1

Assay [6] has as its system OVCAR-3. The experiment in a line: Cytotoxicity against human OVCAR-3 cells assessed as half cell death at 2 times CD50 after 6 hrs by MTT assay. In kind it is functional, cell-based. A digest of the protocol:
as §1

Converted amounts (≈) assume the structure as drawn. The source made the active and inactive calls. No cut-off for these calls is given here.

In the case of `C=C(CO)[C@@H]1CC[C@@]2(C)CCC[C@@](C)(O)[C@@H]2C1` [ILICIC ALCOHOL], the CC50 with HepG2, with OVCAR-3 [1] and in the assay with HeLa was more than 100 µg/mL throughout.

For `C=C1CC[C@H]2C(=C)CC[C@@H]3[C@H](OC(=O)[C@@]3(O)CC(C)=O)[C@@H]12` [LAPPALONE], the CC50 in the assay on HepG2, in the assay on OVCAR-3 [1] and with HeLa was more than 100 µg/mL each time.

For `CN[C@H](CC(C)C)C(=O)N[C@H]1C(=O)N[C@@H](CC(N)=O)C(=O)N[C@H]2C(=O)N[C@H]3C(=O)N[C@H](C(=O)N[C@H](C(=O)O)c4cc(O)cc(O)c4-c4cc3ccc4O)[C@H](O)c3ccc(c(Cl)c3)Oc3cc2cc(c3O[C@@H]2O[C@H](CO)[C@@H](O)[C@H](O)[C@H]2O[C@H]2C[C@](C)(N)[C@H](O)[C@H](C)O2)Oc2ccc(cc2Cl)[C@H]1O` [VANCOMYCIN], the MIC – broadly, the lowest concentration that inhibits growth of the organism – against Staphylococcus aureus [2] was 1.56 µg/mL (≈ 1.08 µM); with Enterococcus, more than 100 µg/mL; in the assay on Enterococcus faecalis, 3.13 µg/mL (≈ 2.16 µM); with Staphylococcus aureus [3], 1.56 µg/mL (≈ 1.08 µM).

Consider `C=C1CC[C@H]2C(=C)CC[C@H]3C(=C)C(=O)O[C@@H]3[C@@H]12` [DEHYDROCOSTUSLACTONE], for which the MIC was 400 µg/mL (≈ 1740 µM) against Staphylococcus aureus [2]; more than 800 µg/mL in the assay on Escherichia coli; more than 800 µg/mL against Enterococcus; more than 800 µg/mL in the assay with Enterococcus faecalis; 800 µg/mL (≈ 3470 µM) in the assay on Staphylococcus aureus [3]. Moreover, the Activity result with HepG2, in the assay on OVCAR-3 [1] and with OVCAR-3 (Homo sapiens) was “Dose-dependent effect” in each case. The CC50 in the assay on HepG2 is 3.5 µg/mL (≈ 15.2 µM); with OVCAR-3 [1], 2.5 µg/mL (≈ 10.9 µM); in the assay with HeLa it was 3.5 µg/mL (≈ 15.2 µM).

Regarding `C=C1[C@@H]2[C@H]3OC(=O)[C@@H](C)[C@@H]3CCC(=C)[C@@H]2C[C@H]1O`, the CC50 in the assay on HepG2 stood at 75 µg/mL (≈ 302 µM); in the assay with OVCAR-3 [1], 65 µg/mL (≈ 262 µM); in the assay on HeLa, 65 µg/mL (≈ 262 µM).

As for `C=C1C(=O)O[C@@H]2[C@H]3C(C)=CC[C@@H](O)[C@]3(C)CC[C@@H]12` [SANTAMARIN], the MIC against Staphylococcus aureus [2] was 800 µg/mL (≈ 3220 µM); in the assay with Escherichia coli, more than 800 µg/mL; in the assay on Enterococcus it was more than 800 µg/mL; against Enterococcus faecalis it was more than 800 µg/mL; in the assay on Staphylococcus aureus [3], 800 µg/mL (≈ 3220 µM). For the same compound, the CC50 in the assay with HepG2 came out at 7.5 µg/mL (≈ 30.2 µM); with OVCAR-3 [1], 10 µg/mL (≈ 40.3 µM); in the assay on HeLa, 10 µg/mL (≈ 40.3 µM).

Take `C=C1C(=O)O[C@@H]2[C@@H]3[C@](C)(CCC[C@@]3(C)O)CC[C@@H]12` [ARBUSCULIN A]: the results for the CC50 in the assay on HepG2, with OVCAR-3 [1] and in the assay on HeLa were 10 µg/mL (≈ 39.9 µM), 7.5 µg/mL (≈ 30 µM) and 7.5 µg/mL (≈ 30 µM), respectively.

As for `O=C(N[C@H](CO)[C@H](O)c1ccc([N+](=O)[O-])cc1)C(Cl)Cl` [CHLORAMPHENICOL], the MIC against Enterococcus and with Enterococcus faecalis was 6.25 µg/mL (≈ 19.3 µM) throughout.

With `C=C1CC[C@H]2C(=C)CC[C@@H]3[C@H](OC(=O)[C@@]3(O)C[C@]3(C)CCC(=O)[C@]4(C)CC[C@H]5C(=C)C(=O)O[C@@H]5[C@@H]34)[C@@H]12` [LAPPADILACTONE], the Activity entry with HepG2, in the assay on OVCAR-3 [1] and with OVCAR-3 (Homo sapiens) was “Dose-dependent effect” each time. The CC50 was determined as 2.4 µg/mL (≈ 4.85 µM) in the assay on HepG2, 2.5 µg/mL (≈ 5.05 µM) in the assay with OVCAR-3 [1] and 1.8 µg/mL (≈ 3.64 µM) in the assay on HeLa. In addition, the outcome in the assay with OVCAR-3 [4], in the assay on OVCAR-3 [5] and in the assay on OVCAR-3 [6] was Active.

As to `C=C1[C@@H]2[C@H]3OC(=O)C(=C)[C@@H]3CCC(=C)[C@@H]2C[C@H]1O` [ISOZALUZANIN C], the CC50 with HepG2 came out at 15 µg/mL (≈ 60.9 µM); in the assay with OVCAR-3 [1], 7.5 µg/mL (≈ 30.4 µM); with HeLa, 13.5 µg/mL (≈ 54.8 µM).

Turning to `C=C1CC[C@@H](O)[C@]2(C)CC[C@H]3C(=C)C(=O)O[C@@H]3[C@@H]12` [REYNOSIN], the MIC in the assay on Staphylococcus aureus [2] was 800 µg/mL (≈ 3220 µM); against Escherichia coli, more than 800 µg/mL; against Enterococcus it was more than 800 µg/mL; against Enterococcus faecalis, more than 800 µg/mL; in the assay with Staphylococcus aureus [3], more than 800 µg/mL. Moreover, the CC50 is 11 µg/mL (≈ 44.3 µM) with HepG2, 7.5 µg/mL (≈ 30.2 µM) in the assay with OVCAR-3 [1] and 7.5 µg/mL (≈ 30.2 µM) in the assay on HeLa.

As to `C=C1[C@@H]2[C@H]3OC(=O)C(=C)[C@@H]3CCC(=C)[C@@H]2C[C@@H]1O` [ZALUZANIN C], the CC50 amounted to 34 µg/mL (≈ 138 µM) with HepG2, 15 µg/mL (≈ 60.9 µM) with OVCAR-3 [1] and 22 µg/mL (≈ 89.3 µM) in the assay on HeLa.

For `C=C1C(=O)O[C@@H]2/C=C(\C)CC/C=C(\C)CC[C@@H]12` [COSTUNOLIDE], the MIC is 100 µg/mL (≈ 430 µM) against Staphylococcus aureus [2]; more than 800 µg/mL against Escherichia coli; 400 µg/mL (≈ 1720 µM) against Enterococcus; 400 µg/mL (≈ 1720 µM) in the assay on Enterococcus faecalis; 200 µg/mL (≈ 861 µM) in the assay with Staphylococcus aureus [3]. For the same compound, the Activity entry in the assay with HepG2, in the assay with OVCAR-3 [1] and in the assay on OVCAR-3 (Homo sapiens) was “Dose-dependent effect” throughout. In addition, the CC50 with HepG2 was determined as 1.6 µg/mL (≈ 6.89 µM); with OVCAR-3 [1], 2 µg/mL (≈ 8.61 µM); in the assay with HeLa, 2 µg/mL (≈ 8.61 µM).

On to GENTAMICIN, for which the minimal inhibitory concentration (MIC) in the assay on Staphylococcus aureus [2] was 0.78 µg/mL; against Escherichia coli, 3.13 µg/mL; with Staphylococcus aureus [3], more than 100 µg/mL.

As to `C[C@@H]1C(=O)O[C@H]2[C@H]1CC[C@@]1(C)[C@H](O)CC[C@@](C)(O)[C@H]21` [COLARTIN], the MIC in the assay with Staphylococcus aureus [2], in the assay on Escherichia coli, against Enterococcus and against Enterococcus faecalis was more than 800 µg/mL each time. Moreover, the results for the CC50 in the assay on HepG2, in the assay with OVCAR-3 [1] and in the assay with HeLa were more than 100 µg/mL, 100 µg/mL (≈ 373 µM) and 100 µg/mL (≈ 373 µM), respectively.

Consider `C=C1CC[C@@H](O)[C@]2(C)CC[C@@H]3[C@H](OC(=O)[C@H]3C)[C@@H]12`, for which the CC50 in the assay with HepG2 is more than 100 µg/mL; in the assay on OVCAR-3 [1], 95 µg/mL (≈ 379 µM); with HeLa it was more than 100 µg/mL.

On to `C=C1CC[C@@H](O)[C@]2(C)CC[C@@H](C(=C)C(=O)OCC)[C@H](O)[C@@H]12`, for which the CC50 in the assay with HepG2 came out at 50 µg/mL (≈ 170 µM); with OVCAR-3 [1] it was 75 µg/mL (≈ 255 µM); in the assay on HeLa, 75 µg/mL (≈ 255 µM).
